Source: PubChem BioAssay
Rce1 inhib – yeast Rce1p protease inhibitors, primary screen, biochemical, fluorescence, cell-free homogeneous. CAAX prenyl protease 2 (Saccharomyces cerevisiae (strain ATCC 204508 / S288c)), Q03530. yeast membranes, quenched prenylated peptide cleavage fluorescence. calls only. 290,000 tested, 0.27% active. AID 2563, 2010;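 active = fall in fluorescence gain of 50% or more versus controls, with final raw signal at or below 3038400; inconclusive = same 50% fall but final raw signal above 3038400; inactive = fall in fluorescence gain under 50%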;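 also: plate controls were neutral control wells for no effect and wells lacking membranes for full effect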
Target sequence (Q03530 whole entry, looked up): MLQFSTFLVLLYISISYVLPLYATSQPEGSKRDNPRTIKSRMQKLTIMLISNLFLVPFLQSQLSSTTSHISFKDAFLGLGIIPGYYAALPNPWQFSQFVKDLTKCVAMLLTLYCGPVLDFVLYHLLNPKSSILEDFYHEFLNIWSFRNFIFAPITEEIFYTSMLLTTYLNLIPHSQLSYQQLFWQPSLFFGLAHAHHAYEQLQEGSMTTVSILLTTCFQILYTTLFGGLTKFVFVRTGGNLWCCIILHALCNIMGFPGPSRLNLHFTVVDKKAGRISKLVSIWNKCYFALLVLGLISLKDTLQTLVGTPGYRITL
Runt-CBFb FRET – inhibitors of RUNX1 Runt–CBFb binding, primary screen, biochemical, FRET, Cerulean-Runt, Venus-CBFb, uHTS. Cerulean-Runt/Venus-CBFb FRET ratio 530/480, 1 h. inhibition, % at 20 µM. 220,000 tested, 0.46% active. AID 1496, 2009;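 active = inhibition over about 50% at 20 µM in the single-dose screen, limit read from the data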;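 also: 0% = DMSO wells and 100% = excess unlabeled CBFb competitor control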
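Schedule: protein complex preformed 1 h, compound exposure 1 h, room temperature, dark; test system: Cerulean-labeled Runt domain protein; amount: 100 nM per protein; buffer or medium: Tris 50 mM pH 7.5, KCl, K2SO4, 0.01% BSA; read-out: loss of energy transfer signal; detection: FRET fluorescence; controls: 5 µM unlabeled CBFb as full-inhibition high control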
Runt-SMMHC FRET – inhibitors of RUNX1 Runt–CBFb-SMMHC binding, primary screen, biochemical, FRET, Cerulean-Runt, Venus-CBFb-SMMHC, uHTS. Runt-related transcription factor 1 (Homo sapiens) + Core-binding factor subunit beta …. 220,000 tested, 0.74% active. inhibition, % at 20 µM. Cerulean-Runt/Venus-CBFb-SMMHC FRET ratio 530/480, 1 h;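 active = mean inhibition across duplicate retests at 20 µM reaching about 50%, limit read from the data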;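 also: 0% = DMSO wells and 100% = wells with excess untagged CBFb-SMMHC; inhibitors lower the FRET ratio by blocking Runt binding to CBFb-SMMHC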
RanGTP-Impb inh – inhibitors of RanGTP-importin-beta interaction, primary screen, biochemical, FRET, CFP-Ran, YFP-importin-beta, homogeneous | Ran GTPase (GTP-bound) - importin-beta complex | cell-free CFP-Ran/YFP-importin-beta FRET ratio | inhibition, % (test concentration not listed) | 300,000 tested, 1.1% active | AID 2216, 2009;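 active = more than half of the replicate wells show a fall in the fluorescence ratio signal beyond about 16%, limit read from the data, passing the limit was not always enough; inconclusive = exactly half of the replicate wells pass the set limit; inactive = fewer than half of replicates pass the limit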;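 also: 0% = DMSO wells and 100% = Ran loaded with GDP instead of GTP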
Vif inh – HIV Vif self-association inhibitors, primary screen, imaging, HEK293T, single point; AID 602346, 2012; HEK293T cells, Vif self-association by quenched fluorescence, 24 h; inhibition, % at 7.49 µM; 340,000 tested, 0.35% active; in the data active = inhibition above about 50%, passing the limit was not always enough; inconclusive = no clear call, values can overlap the other calls; inactive = below about 31%
The depositor's hits bear a star; i = inactive; ? = inconclusive; · = no result shown; + = active, no number. In the library only some 1.7% were active in any assay of this set; here they are far more common.

SMILES	Rce1 inhib	Runt-CBFb FRET	Runt-SMMHC FRET	RanGTP-Impb inh	Vif inh
CC(=O)Nc1nn(CC(C)C)c2nc3ccc(C)cc3cc12	·	·	·	·	4
CCn1cnc2scc(-c3ccccc3)c2c1=O	i	-2	-7	6	1
Cc1cccc(NC(=O)CNC(=O)Cn2ncc(Cl)c(Cl)c2=O)c1C	·	·	·	·	57*
CC1CCC(CN2C(Nc3ccccc3)=NC[C@@H]2Cc2ccccc2)CC1 (stereo partly specified)	·	·	·	·	2
CC(NC(=O)CSc1nc2c(c(C(F)(F)F)n1)CCc1ccccc1-2)c1ccccc1 (stereo unspecified)	·	-6	0	6	63*
CCN(c1nc(N)c(C(=O)N=C(N)N)nc1Cl)C(C)C	i	·	·	4	-1
C=CCN1C(=O)/C(=C2/Sc3ccc(OC)cc3N2CC)SC1=S	i	·	·	?	12
COC(=O)C1CCN(Cc2cc(=O)oc3cc(OC)ccc23)CC1	i	0	4	4	-7
Cc1ccc(S(=O)(=O)c2cc3c(=O)n4ccccc4nc3n(C3CCCCC3)c2=N)cc1	i	·	·	48*	13
O=C(C1CCN(S(=O)(=O)c2ccccc2F)CC1)N1CCCC1	·	·	·	·	-2
CC(=O)c1cccc(-c2ccnc3c2CC(C(=O)Nc2ccc(F)c(Cl)c2)O3)c1 (stereo unspecified)	·	·	·	·	-10
O=c1[nH]c(SCc2ccc(F)cc2)nc2c1cnn2-c1ccc(F)cc1	i	0	-1	2	-3
Cc1cc(C)cc(NC(=O)C2C3C=CC(O3)C2C(=O)O)c1 (stereo unspecified)	i	·	·	-4	51*
CC(NC(=O)c1cc2c(=O)n3ccccc3nc2n(CC2CCCO2)c1=N)c1ccccc1 (stereo unspecified)	·	·	·	+	-6
CSc1sc(C(=O)O)c(C)c1C(C)=O	i	-2	-5	1	56*
Cc1nn(C)cc1S(=O)(=O)N1CCN(c2ccccc2)CC1	i	·	·	-3	-6
Fc1ccc(CSc2nnc(-c3cccnc3)o2)cc1	i	-1	-3	-2	3
Cc1cc(NC(=O)c2oc3ccccc3c2C)ccc1-n1cnnn1	+	-3	-8	0	-10
COc1ccc(Cn2c(O)c(C=Nc3ccc(O)cc3)c3ccccc3c2=O)cc1	i	-175	9	30*	1
CCS(=O)(=O)c1ccc(O)c(NC(=O)c2ccc(S(=O)(=O)N3CCCCCC3)cc2)c1	·	·	·	·	11
CCN(C[C@H]1N[C@@](CC)(C(=O)OC)[C@H]2C(=O)N(Cc3ccccc3)C(=O)[C@@H]12)C(=O)c1ccc(C(C)(C)C)cc1	·	·	·	·	29
COC(=O)C(=C/C(C)=C/c1cccnc1)C(=O)OC	i	5	2	4	13
COc1cc(OC)nc(Oc2ccccc2C(=O)Oc2cccc(C)c2)n1	i	-4	-1	-2	74*
CCN(CCn1cccn1)C(=O)CC1C(=O)NCCN1CCc1ccccc1 (stereo unspecified)	i	·	·	0	·
Cc1cc(C)cc(NC(=O)/C(C#N)=C/c2cn(CC(=O)NCc3ccco3)c3ccccc23)c1	i	-43	-58	82*	1
SMILES	Rce1 inhib	Runt-CBFb FRET	Runt-SMMHC FRET	RanGTP-Impb inh	Vif inh
CC(Sc1nnc(N)s1)C(=O)Nc1ccc2c(c1)OCO2 (stereo unspecified)	·	·	·	·	3
CC(=O)Nc1ccc(/C=C/C(=O)c2ccc3c(c2)OCCO3)cc1	i	·	·	-4	56*
NC(=O)c1c(NC(=O)c2ccccc2)sc2c1CCN(Cc1ccccc1)C2	i	·	·	8	i
COc1ccc(-c2coc3c(C(=O)NCc4ccc(OC)c(OC)c4)cccc23)c(C)c1	·	·	·	·	-24
CCN(CC(=O)Nc1c(F)cccc1F)C(=O)c1cccc(-n2cnnn2)c1	·	·	·	·	-1
CCCCNC(=O)CN1C(=O)c2cccc(N)c2C1=O	i	20	93*	-3	16
COc1cc2ccccc2cc1C(=O)Nc1ccc(Cl)cn1	i	·	·	-1	84*
Cc1ccc[n+](CC(=O)Nc2ccc([N+](=O)[O-])cc2Cl)c1	i	0	9	176*	-2
COc1ccc2nc(C)cc(N/N=C/c3ccccc3)c2c1	·	·	·	·	-13
CCOC(=O)CC(=O)CSc1nc(C)cc(C)c1C#N	i	5	7	?	3
CCc1cccc(NC(=O)CCS(=O)(=O)c2cc3c(cc2C)NC(=O)CO3)c1	i	·	·	-1	134*
O=C(O)CCC(=O)Nc1nc2nc(-c3ccccc3)cc(-c3ccccc3)n2n1	+	-1	-9	0	6
O=C1CCC/C1=C\c1ccccc1	i	0	0	149*	6
CN1C(=O)c2cccc3c(S(=O)(=O)N(C)C)ccc1c23	i	·	·	19*	-5
O=c1oc2c(CN3CCCCCC3)c(O)ccc2cc1-c1nc2ccccc2[nH]1	·	12	38	·	·
CN(C)Cc1cc(O)c(CN(C)C)cc1O	i	4	69*	1	12
C=CCNC(=O)/C(C#N)=C/c1ccc(OS(=O)(=O)c2ccc(C)cc2)c(OC)c1	i	-4	-8	?	1
O=C(Cc1ccccc1)Nc1ccc2c(c1)C(=O)N(CC1CCCO1)C2=O (stereo unspecified)	i	1	-1	-1	50*
COC(=O)c1ccc2c(=O)n(Cc3ccco3)c(SCC(=O)Nc3cc(C)on3)nc2c1	i	-2	-1	-3	53*
CCC1=C(c2cc(OC)c(OC)c(OC)c2)C2(CCCC2)C(=O)O1	i	·	·	-1	-9
COc1cccc(-c2csc(N3CCN(C(=O)Nc4ccccc4OC)CC3)n2)c1	i	0	9	6	122*
COc1ccccc1-c1csc(Nc2ccc(Oc3ccccc3)cc2)n1	·	·	·	·	-2
CC(C)(C)c1ccc(/C=C(\C#N)C(=O)Nc2ccccn2)cc1	i	·	·	-2	-6
CN1CCN(S(=O)(=O)c2ccc(F)cc2)CC1	·	·	·	·	27
CN(C)CCCNS(=O)(=O)c1ccc(NC2CCCCCC2)c([N+](=O)[O-])c1	i	·	·	6	-12
CCN(CC)CCN(Cc1cc2cc3c(cc2[nH]c1=O)OCO3)C(=S)NCc1ccco1	+	-23	-59	1	11
